Measured values published in publication PMC12531995 (RSC Advances, 2025).
Marks after values point to notes of the source that are not given here.

Columns and labels:
[1] = tested on: carrageenan-induced paw edema in rats; details: cited from earlier work
[2] = tested on: PTZ-induced seizures in mice; assay: Pentylenetetrazol; format: in vivo; details: Mus musculus, po, 24 h, read-out: 24 h mortality
Method in brief: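 Mice were randomised into ten groups of ten. Animals were dosed orally, with 0.5% carboxymethyl cellulose as the negative-control vehicle. Seizures were then induced by intraperitoneal pentylenetetrazol at a convulsive dose of 85 mg kg−1.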

[3] = tested on: pilocarpine-induced seizures in mice; assay: Pilocarpine-induced seizure; format: in vivo
Method in brief: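 Male mice, n = 10 per group. Vehicle (0.5% CMC) or test compound (20 mg kg−1) given orally 30 min before pilocarpine (300 mg kg−1, i.p.) to induce status epilepticus. Valproic acid reference was 300 mg kg−1 orally, 30 min prior. Non-epileptic controls got vehicle only. Scored latency to forelimb clonus (stage 3), severity at 30, 60, 90 and 120 min, and 24 h survival. Mean ± SD.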

| SMILES | Paw thickness difference, 1st hour ([1]; 1st hour post-carrageenan, oral, mean ± SD, n = 6) [mm] | Percentage of inhibition of paw thickness, 1st hour ([1]; 1st hour, vs carrageenan group) [%] | Paw thickness difference, 2nd hour ([1]; 2nd hour post-carrageenan, oral, mean ± SD, n = 6) [mm] | Percentage of inhibition of paw thickness, 2nd hour ([1]; 2nd hour, vs carrageenan group) [%] | Paw thickness difference, 3rd hour ([1]; 3rd hour post-carrageenan, oral, mean ± SD, n = 6) [mm] | Percentage of inhibition of paw thickness, 3rd hour ([1]; 3rd hour, vs carrageenan group) [%] | Paw thickness difference, 4th hour ([1]; 4th hour post-carrageenan, oral, mean ± SD, n = 6) [mm] | Percentage of inhibition of paw thickness, 4th hour ([1]; 4th hour, vs carrageenan group) [%] | Paw thickness difference, 5th hour ([1]; 5th hour post-carrageenan, oral, mean ± SD, n = 6) [mm] | Percentage of inhibition of paw thickness, 5th hour ([1]; 5th hour, vs carrageenan group) [%] | weight gain (paw) ([1]; 5 hour mark) [%] | Paw weight increase ([1]; right vs left paw, mean ± SD, n = 6) | mortality at 20 mg/kg [2] [%] | 24 h Survival ([3]; compounds 20 mg kg^−1, valproic acid 300 mg kg^−1 orally, mice n = 10) [%] | Onset (latency to forelimb clonus, stage 3) ([3]; mice n = 10, compounds 20 mg kg^−1 orally, valproic acid 300 mg kg^−1 orally, 30 minutes before pilocarpine 300 mg kg^−1 i.p., mean ± SD) | Reduction of final seizure severity ([3]; vs pilocarpine group, 120 min) [%] |
| --- | --- | --- | --- | --- | --- | --- | --- | --- | --- | --- | --- | --- | --- | --- | --- | --- |
| Cc1ccc(-c2cc(C(F)(F)F)nn2-c2ccc(S(N)(=O)=O)cc2)cc1 [Celecoxib] | 1.4 ± 0.38 | 29.31 | 2.36 ± 0.51 | 28.34 | 2.83 ± 0.43 | 33 | 3.01 ± 0.57 | 40.39 | 3.10 ± 0.23 | 41.65 | 68.15 | 29.95 ± 2.20^ab % |  |  |  |  |
| CCCC(CCC)C(=O)O [Valproic acid (VI), valproic acid] |  |  |  |  |  |  |  |  |  |  |  |  | 30 | 60 | 10.65 ± 0.52^a mins | 60 |
